Measurements pooled from the literature.
Each line is one published result; the experiments were not run side by side.
Effect on: cell growth or viability

The CC50 of `COc1cc(OC)c2c(=O)cc(-c3ccc(N(C)C)cc3)oc2c1-c1c(OC)cc(OC)c2c(=O)cc(-c3ccc(N(C)C)cc3)oc12` is reported as greater than 200 µM (HS27; MTT; 24 h).
With `C[C@]1(CO)[C@H]2CC[C@@H]3CN(Cc4cccs4)[C@@H](C4=CCOC4=O)C[C@H]3[C@]2(C)CC[C@H]1O` the cell death was -7.4% (MRC5; ATP luminescence; 25 µM, 72 h).
`CC(C)(C)CC(C)(C)Nc1c(-c2cccnc2)nc2ncccn12` gave a viability of 85.2% (MDA-MB-231; MTT; 25 µM, 48 h).
For `CC1(C)OC[C@@]2(C)[C@H]3CC[C@@H]4CN(Cc5ccccc5C5CC5)[C@@H](C5=CCOC5=O)C[C@H]4[C@]3(C)CC[C@H]2O1`, the cell death was 16.7% (MRC5; ATP luminescence; 25 µM, 72 h).
`COc1cc(C)cc2oc(-c3ccccc3)cc(=O)c12` gave a CC50 of greater than 200 µM (HS27; MTT; 24 h).
`COc1ccc(COc2ccc(NC(=O)NC[C@H]3O[C@H](n4cc(C)c(=O)[nH]c4=O)C[C@@H]3O)cc2)cc1` has a CC50 of greater than 50 µM (MRC5).
For `NCC(NC(=O)c1ccc(-c2ccc(C(F)(F)F)c(F)c2)[nH]1)c1nc(CO)cs1` (stereo not drawn), the CC50 was 35 µM (U87.CD4.CXCR4; XTT; 72 h).
`COc1ccc(-c2nc3ncccn3c2NC(C)(C)CC(C)(C)C)cc1O` gave a viability of 67.3% (MDA-MB-231; MTT; 25 µM, 48 h).
The cell death of `CC(=O)OC[C@@]1(C)[C@H]2CC[C@@H]3CN(C(C)C)[C@@H](C4=CCOC4=O)C[C@H]3[C@]2(C)CC[C@H]1OC(C)=O` is reported as -2.1% (MRC5; ATP luminescence; 25 µM, 72 h).
With `COc1cc(C)cc2oc(-c3ccc(N(C)C)cc3)cc(=O)c12` the CC50 was 141 µM (HS27; MTT; 24 h).
`CC1(C)OC[C@@]2(C)[C@H]3CC[C@@H]4CN(Cc5ccc(C(F)(F)F)cc5)[C@@H](C5=CCOC5=O)C[C@H]4[C@]3(C)CC[C@H]2O1` gave a cell death of 7.1% (MRC5; ATP luminescence; 25 µM, 72 h).
`COc1cc(OC)c2c(=O)cc(-c3ccccc3)oc2c1-c1c(OC)cc(OC)c2c(=O)cc(-c3ccccc3)oc12` gave a CC50 of greater than 200 µM (HS27; MTT; 24 h).
